Results reported in ChEMBL document CHEMBL4400529, “Structure-based drug design, synthesis, In vitro, and In vivo biological evaluation of indole-based biomimetic analogs targeting estrogen receptor-α inhibition” (Eur J Med Chem, 2019).
Active and inactive are the calls of the source. The rule behind the calls is not given here.

What was measured:
MCF7 = test: Antiproliferative activity against human MCF7 cells after 24 hrs by MTT assay; format: functional, cell-based; conditions: MCF7, 24 h
Procedure, shortened: (§1)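 Cells from ATCC, subcultured by an earlier reported method, then exposed to 5-fold serial dilutions in triplicate for 24 h. Cells were washed with PBS, given MTT for 2 h, then dissolved in DMSO. Absorbance read at 570 nm.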

T47D = test: Antiproliferative activity against human T47D cells after 24 hrs by MTT assay; format: functional, cell-based; procedure, shortened: as §1
Ehrlich [1] = test: Antitumor activity against mouse EAC cells implanted in Swiss albino mouse assessed as increase in necrotic areas in outer zone of tumor mass at 10 mg/mouse, ip dosed once weekly starting 5 days after inoculation by hematoxylin and eosin staining-based assay; format: functional, organism-based
Procedure, shortened: (§2)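 EAC solid tumors in female Swiss albino mice, with weekly i.p. treatment in 10% Tween 80 against vehicle and fulvestrant controls. Tumors were collected on day 15, formalin-fixed, paraffin-embedded and stained with H&E. Necrotic index scored in 10 random fields per section per animal. n=10, one-way ANOVA with Tukey-Kramer.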

Estrogen receptor = target: T1, Estrogen receptor (Homo sapiens, UniProt P03372); test: Inhibition of estrogen receptor-alpha (unknown origin) by ELISA
T1 sequence (P03372 whole entry): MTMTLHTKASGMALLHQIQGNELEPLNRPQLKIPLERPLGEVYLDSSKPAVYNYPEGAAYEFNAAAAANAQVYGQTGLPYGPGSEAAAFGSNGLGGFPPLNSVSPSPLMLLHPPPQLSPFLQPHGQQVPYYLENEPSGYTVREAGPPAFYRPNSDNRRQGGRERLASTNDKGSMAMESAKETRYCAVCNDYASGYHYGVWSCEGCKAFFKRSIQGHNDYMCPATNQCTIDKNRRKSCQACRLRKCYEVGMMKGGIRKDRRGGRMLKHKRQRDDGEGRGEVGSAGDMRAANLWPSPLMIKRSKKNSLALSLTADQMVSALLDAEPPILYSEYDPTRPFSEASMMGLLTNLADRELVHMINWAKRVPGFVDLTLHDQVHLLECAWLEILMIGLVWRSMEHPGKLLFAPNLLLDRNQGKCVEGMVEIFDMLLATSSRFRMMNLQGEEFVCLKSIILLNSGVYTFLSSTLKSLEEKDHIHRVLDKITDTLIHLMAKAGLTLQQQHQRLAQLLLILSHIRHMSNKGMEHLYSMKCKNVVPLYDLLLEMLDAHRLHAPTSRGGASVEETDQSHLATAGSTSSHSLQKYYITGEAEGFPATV

[2] = Acute toxicity in Swiss albino mouse assessed induction of behavioural changes at 10 mg/mouse, ip dosed once weekly; format: organism-based; conditions: in vivo
Procedure, shortened: (§3)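 Normal female-strain-unspecified mice got a single i.p. dose of 10 mg/mouse. They were watched for 7 days for short-term acute toxic signs, behavioural changes and mortality.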

[3] = Acute toxicity in Swiss albino mouse assessed induction of mortality at 10 mg/mouse, ip dosed once weekly; format: organism-based; conditions: in vivo; procedure, shortened: as §3
Ehrlich [4] = test: Antitumor activity against mouse EAC cells implanted in Swiss albino mouse assessed as reduction in tumor size at 5 to 10 mg/mouse, ip dosed once weekly starting 5 days after inoculation and measured 9 and 12 days of treatment relative to fulvestrant; format: functional, organism-based
Procedure, shortened: (§4)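 Female Swiss albino mice received EAC cells from donor ascitic fluid (~12.5 × 10^6/mL in sterile saline, 0.2 mL) i.m. into the left thigh. Treatment began at a palpable mass of ~100 mm3, given i.p. once weekly in 10% Tween 80 against vehicle and fulvestrant 5 mg/mouse controls. Caliper tumor volume = L × H² × 0.52. Mean ± SD, n=10, one-way ANOVA with Tukey-Kramer.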

Ehrlich [5] = test: Antitumor activity against mouse EAC cells implanted in Swiss albino mouse assessed as reduction in tumor volume at 5 mg/mouse, ip dosed once weekly starting 5 days after inoculation and measured on 15 days of treatment relative to fulvestrant; format: functional, organism-based; procedure, shortened: as §4
[6] = Acute toxicity in Swiss albino mouse implanted with mouse EAC cells assessed effect on body weight at 5 to 10 mg/mouse, ip dosed once weekly starting 5 days after inoculation and measured up to 20 days after inoculation; format: organism-based; conditions: in vivo
Procedure, shortened: (§5)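 Female Swiss albino mice were given EAC cells from donor ascitic fluid, diluted in sterile saline to ~12.5 × 10^6/mL, 0.2 mL i.m. into the left thigh. Once-weekly i.p. dosing in 10% Tween 80 began at a palpable ~100 mm3 mass; controls got vehicle. Tumour volume (caliper, L × H² × 0.52) and body weight were taken over 15 days; n=10, mean ± SD, ANOVA/Tukey-Kramer.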

Ehrlich [7] = test: Antitumor activity against mouse EAC cells implanted in Swiss albino mouse assessed as reduction in viable tumor cell area in outer zone of tumor mass at 10 mg/mouse, ip dosed once weekly starting 5 days after inoculation by hematoxylin and eosin staining-based assay; format: functional, organism-based; procedure, shortened: as §2
Mus musculus [8] = test: Decrease in ER-alpha protein expression in tumors of Swiss albino mouse mouse implanted with mouse EAC cells at 5 mg/mouse, ip dosed once weekly starting 5 days after inoculation by immunohistochemical analysis relative to control; format: functional; parameters: scale not given: the % may be the effect or the level left
Procedure, shortened: (§6)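 Tumors from the EAC mouse model after 15 days of treatment were stained by avidin-biotin immunoperoxidase using an anti-ER-α monoclonal antibody (1:100 in PBS), detected with DAB and counterstained with Mayer's hematoxylin. A section without primary antibody served as negative control. Percentage of positive cells estimated in 10 random fields per section per animal. Mean ± SD, n=10.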

Mus musculus [9] = test: Decrease in ER-alpha protein expression in tumors of Swiss albino mouse mouse implanted with mouse EAC cells at 10 mg/mouse, ip dosed once weekly starting 5 days after inoculation by immunohistochemical analysis relative to control; format: functional; parameters: scale not given: the % may be the effect or the level left; procedure, shortened: as §6
Mus musculus [10] = test: Decrease in ER-alpha protein expression in tumors of Swiss albino mouse mouse implanted with mouse EAC cells at 5 mg/mouse, ip dosed once weekly starting 5 days after inoculation by immunohistochemical analysis relative to fulvestrant; format: functional; parameters: scale not given: the % may be the effect or the level left; procedure, shortened: as §6
Mus musculus [11] = test: Decrease in ER-alpha protein expression in tumors of Swiss albino mouse mouse implanted with mouse EAC cells at 10 mg/mouse, ip dosed once weekly starting 5 days after inoculation by immunohistochemical analysis relative to fulvestrant; format: functional; parameters: scale not given: the % may be the effect or the level left; procedure, shortened: as §6
[12] = Acute toxicity in Swiss albino mouse assessed induction of toxic signs at 10 mg/mouse, ip dosed once weekly; format: organism-based; conditions: in vivo; procedure, shortened: as §3
Ehrlich [13] = test: Antitumor activity against mouse EAC cells implanted in Swiss albino mouse assessed as induction of tumor degeneration in outer zone of tumor mass at 10 mg/mouse, ip dosed once weekly starting 5 days after inoculation by hematoxylin and eosin staining-based assay; format: functional, organism-based; procedure, shortened: as §2
Ehrlich [14] = test: Antitumor activity against mouse EAC cells implanted in Swiss albino mouse assessed as reduction in tumor size at 5 mg/mouse, ip dosed once weekly starting 5 days after inoculation; format: functional, organism-based; procedure, shortened: as §5
Ehrlich [15] = test: Antitumor activity against mouse EAC cells implanted in Swiss albino mouse assessed as reduction in tumor volume at 10 mg/mouse, ip starting 5 days after inoculation dosed once weekly and measured on 15 days of treatment relative to fulvestrant; format: functional, organism-based; procedure, shortened: as §4
Ehrlich [16] = test: Antitumor activity against mouse EAC cells implanted in Swiss albino mouse assessed as induction of necrosis at 5 mg/mouse, ip dosed once weekly starting 5 days after inoculation by hematoxylin and eosin staining-based assay; format: functional, organism-based; procedure, shortened: as §2
Ehrlich [17] = test: Antitumor activity against mouse EAC cells implanted in Swiss albino mouse assessed as focal necrotic areas in deeper parts of tumor mass at 10 mg/mouse, ip dosed once weekly starting 5 days after inoculation by hematoxylin and eosin staining-based assay; format: functional, organism-based; procedure, shortened: as §2
Ehrlich [18] = test: Antitumor activity against mouse EAC cells implanted in Swiss albino mouse assessed as viable cell area in deeper parts of tumor mass at 10 mg/mouse, ip dosed once weekly starting 5 days after inoculation by hematoxylin and eosin staining-based assay; format: functional, organism-based; procedure, shortened: as §2

Work on CC/C(=C(\c1ccccc1)c1ccc(OCCN(C)C)cc1)c1ccccc1 [TAMOXIFEN] yielded an IC50 (MCF7) of 42.4 µM and an IC50 (T47D) of 34.4 µM.

For O=C(Nc1ccc2cc[nH]c2c1)c1cccc(C(F)(F)F)c1, the Activity (Ehrlich [1]) was “Active”, the IC50 (MCF7) was 30.6 µM and the IC50 (T47D) was 28.2 µM. For the same compound, the IC50 (Estrogen receptor) was 0.00176 µM, the Activity [2] was “Non-Toxic” and the Activity [3] was “Non-Toxic”. For the same compound, the Activity (Ehrlich [4]) was “Active”, the Activity (Ehrlich [5]) was “Active” and the Activity [6] was “Non-Toxic”. For the same compound, the Activity (Ehrlich [7]) was “Active”, the Activity (Mus musculus [8]) was 64.71% and the Activity (Mus musculus [9]) was 35.3%. For the same compound, the Activity (Mus musculus [10]) was 57.75%, the Activity (Mus musculus [11]) was 22.54% and the Activity [12] was “Non-Toxic”. The Activity (Ehrlich [13]) was “Active”.

For N#Cc1ccc(C(=O)Nc2ccc3cc[nH]c3c2)cc1, the IC50 (MCF7) was 33.6 µM, the IC50 (T47D) was 35.8 µM and the IC50 (Estrogen receptor) was 0.0024 µM.

In the case of C[C@]12CC[C@@H]3c4ccc(O)cc4C[C@@H](CCCCCCCCC[S+]([O-])CCCC(F)(F)C(F)(F)F)[C@H]3[C@@H]1CC[C@@H]2O (some centres undefined), the Activity (Ehrlich [14]) is reported as “Active”.

O=S(=O)(Nc1ccc2cc[nH]c2c1)c1ccc(Cl)cc1 gave an IC50 (MCF7) of 54 µM, an IC50 (T47D) of 46.2 µM and an IC50 (Estrogen receptor) of 0.0444 µM.

O=C(Nc1ccc2cc[nH]c2c1)c1ccc(Br)cc1 showed an IC50 (MCF7) of 38.1 µM, an IC50 (T47D) of 63.7 µM and an IC50 (Estrogen receptor) of 0.00471 µM.

With O=C(Nc1ccc2cc[nH]c2c1)c1ccc(F)cc1 the IC50 (MCF7) was 45.9 µM, the IC50 (T47D) was 35.1 µM and the IC50 (Estrogen receptor) was 0.0695 µM.

In the case of O=S(=O)(Nc1ccc2cc[nH]c2c1)c1ccc(F)cc1, the IC50 (MCF7) is reported as 30.9 µM, the IC50 (T47D) is reported as 33 µM and the IC50 (Estrogen receptor) is reported as 0.00331 µM. The Activity [2] was “Non-Toxic”, the Activity [3] was “Non-Toxic” and the Activity (Ehrlich [4]) was “Active”. The Activity (Ehrlich [15]) was “Active”, the Activity [6] was “Non-Toxic” and the Activity (Ehrlich [16]) was “inactive”. For the same compound, the Activity (Ehrlich [17]) was “Active”, the Activity (Ehrlich [18]) was “Active” and the Activity (Mus musculus [8]) was 58.24%. The Activity (Mus musculus [9]) was 37.65%, the Activity (Mus musculus [10]) was 50% and the Activity (Mus musculus [11]) was 25.35%. The Activity [12] was “Non-Toxic”.

Compound O=S(=O)(Nc1ccc2cc[nH]c2c1)c1ccc(Br)cc1 has an IC50 (MCF7) of 37.8 µM, an IC50 (T47D) of 40.1 µM and an IC50 (Estrogen receptor) of 0.0227 µM.

For Cc1ccc(S(=O)(=O)Nc2ccc3cc[nH]c3c2)cc1, the IC50 (MCF7) was 37.2 µM, the IC50 (T47D) was 57.1 µM and the IC50 (Estrogen receptor) was 0.205 µM.

Compound O=C(Nc1ccc2cc[nH]c2c1)c1ccc(C(F)(F)F)cc1 has an IC50 (MCF7) of 63.4 µM, an IC50 (T47D) of 51.3 µM and an IC50 (Estrogen receptor) of 0.00815 µM.

COc1ccc(S(=O)(=O)Nc2ccc3cc[nH]c3c2)cc1 showed an IC50 (MCF7) of 57.2 µM, an IC50 (T47D) of 45 µM and an IC50 (Estrogen receptor) of 0.00753 µM.
